Assays:
[1] = biological target: T1, Muscarinic acetylcholine receptor M2 (Homo sapiens) (UniProt P08172); test: Antagonist activity at human muscarinic M2 receptor expressed in HEK293 cells co-expressing HA-Galphaq/i5 assessed as inhibition of carbachol-induced IP1 accumulation pre-incubated for 30 mins followed by carbachol addition and measured after 1 hr by HTRF assay; format: functional, cell-based
T1 sequence (whole entry): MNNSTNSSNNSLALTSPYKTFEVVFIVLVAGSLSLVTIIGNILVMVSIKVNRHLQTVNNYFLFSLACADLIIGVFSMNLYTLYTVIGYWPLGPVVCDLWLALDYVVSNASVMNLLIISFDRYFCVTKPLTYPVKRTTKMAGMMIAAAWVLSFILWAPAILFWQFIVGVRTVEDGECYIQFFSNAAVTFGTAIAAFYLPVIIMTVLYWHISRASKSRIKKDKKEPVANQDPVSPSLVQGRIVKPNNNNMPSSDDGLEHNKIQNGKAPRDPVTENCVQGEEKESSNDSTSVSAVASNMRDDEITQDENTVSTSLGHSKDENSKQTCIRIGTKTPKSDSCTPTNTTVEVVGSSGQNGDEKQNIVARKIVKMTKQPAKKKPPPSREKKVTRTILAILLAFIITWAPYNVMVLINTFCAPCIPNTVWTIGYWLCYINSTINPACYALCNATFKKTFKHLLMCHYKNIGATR
Summary of the method: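 HEK-293 cells transiently cotransfected (receptor plus HA-tagged Gαqi5), detached after 1 day and seeded at 10,000 cells/well for 24 h at 37 °C. Duplicates.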

[2] = biological target: T2, Muscarinic acetylcholine receptors; M2 & M3 (Homo sapiens) (UniProt P20309+P08172); test: Selectivity ratio of Ki for human muscarinic M3 receptor expressed in stable CHO-K1 cells to Ki for human muscarinic M2 receptor expressed in stable CHO-K1 cells; format: cell-based
T2 sequence (P20309 whole entry, looked up, one chain of several): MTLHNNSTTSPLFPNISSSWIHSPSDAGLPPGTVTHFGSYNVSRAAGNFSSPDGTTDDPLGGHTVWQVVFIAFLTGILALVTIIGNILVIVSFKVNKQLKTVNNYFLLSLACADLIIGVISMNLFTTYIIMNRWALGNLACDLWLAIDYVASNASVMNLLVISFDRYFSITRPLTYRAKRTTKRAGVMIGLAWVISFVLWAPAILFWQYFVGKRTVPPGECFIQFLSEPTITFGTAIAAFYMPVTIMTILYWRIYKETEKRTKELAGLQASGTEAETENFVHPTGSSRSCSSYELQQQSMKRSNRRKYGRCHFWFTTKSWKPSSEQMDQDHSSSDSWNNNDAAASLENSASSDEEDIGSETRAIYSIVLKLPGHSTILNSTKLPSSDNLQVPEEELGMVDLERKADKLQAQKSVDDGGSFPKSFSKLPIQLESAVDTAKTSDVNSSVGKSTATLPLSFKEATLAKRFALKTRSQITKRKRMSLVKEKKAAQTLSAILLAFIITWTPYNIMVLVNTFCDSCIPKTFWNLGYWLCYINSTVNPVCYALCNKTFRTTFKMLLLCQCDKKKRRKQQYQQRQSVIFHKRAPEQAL

[3] = biological target: T3, Muscarinic acetylcholine receptor M2 and M5 (Homo sapiens) (UniProt P08172+P08912); test: Selectivity ratio of Ki for human muscarinic M5 receptor expressed in stable CHO-K1 cells to Ki for human muscarinic M2 receptor expressed in stable CHO-K1 cells; format: cell-based
[4] = biological target: T4, Muscarinic acetylcholine receptor M1 (Homo sapiens, UniProt P11229); test: Displacement of [3H]-NMS from human muscarinic M1 receptor expressed in CHO-K9 cells after 3 hrs by microbeta2 scintillation counting method; format: cell-based
T4 sequence (P11229 whole entry): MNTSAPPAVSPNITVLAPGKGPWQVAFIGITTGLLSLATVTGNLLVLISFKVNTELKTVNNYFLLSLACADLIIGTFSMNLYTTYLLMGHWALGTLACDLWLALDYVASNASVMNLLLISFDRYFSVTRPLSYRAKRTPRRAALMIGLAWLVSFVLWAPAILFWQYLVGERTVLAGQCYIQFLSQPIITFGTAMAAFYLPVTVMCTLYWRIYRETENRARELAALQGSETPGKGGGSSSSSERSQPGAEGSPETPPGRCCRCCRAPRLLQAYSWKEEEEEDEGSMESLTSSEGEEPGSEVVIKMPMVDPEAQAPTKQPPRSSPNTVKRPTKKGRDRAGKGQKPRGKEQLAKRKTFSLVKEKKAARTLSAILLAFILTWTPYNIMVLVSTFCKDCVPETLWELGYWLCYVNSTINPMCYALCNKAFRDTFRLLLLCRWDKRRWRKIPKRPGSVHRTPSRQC
Summary of the method: (§1)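 [3H]NMS competition binding on intact CHO-hMxR cells in L15 medium with 1% BSA, 3 h at 22 ± 1 °C with gentle shaking. [3H]NMS was 0.2 nM (M1, M2, M3), 0.1 nM (M4) or 0.3 nM (M5). […] Cells were lysed in urea/acetic acid/Triton and counted by liquid scintillation. Ki from Cheng-Prusoff. Triplicates, ≥3 experiments.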

[5] = biological target: T5, Muscarinic acetylcholine receptor M2 (Homo sapiens, UniProt P08172); test: Displacement of [3H]-NMS from human muscarinic M2 receptor expressed in CHO-K9 cells after 3 hrs by microbeta2 scintillation counting method; format: cell-based; summary of the method: as §1
T5 sequence (P08172 whole entry): T1 sequence (whole entry)

[6] = biological target: Muscarinic acetylcholine receptor M3 (Homo sapiens, UniProt P20309); test: Displacement of [3H]-NMS from human muscarinic M3 receptor expressed in CHO-K9 cells after 3 hrs by microbeta2 scintillation counting method; format: cell-based; summary of the method: as §1
Sequence of Muscarinic acetylcholine receptor M3 (P20309 whole entry): as the sequence (P20309 whole entry, looked up, one chain of several) above

[7] = biological target: T6, Muscarinic acetylcholine receptor M4 (Homo sapiens, UniProt P08173); test: Displacement of [3H]-NMS from human muscarinic M4 receptor expressed in CHO-K9 cells after 3 hrs by microbeta2 scintillation counting method; format: cell-based; summary of the method: as §1
T6 sequence (P08173 whole entry): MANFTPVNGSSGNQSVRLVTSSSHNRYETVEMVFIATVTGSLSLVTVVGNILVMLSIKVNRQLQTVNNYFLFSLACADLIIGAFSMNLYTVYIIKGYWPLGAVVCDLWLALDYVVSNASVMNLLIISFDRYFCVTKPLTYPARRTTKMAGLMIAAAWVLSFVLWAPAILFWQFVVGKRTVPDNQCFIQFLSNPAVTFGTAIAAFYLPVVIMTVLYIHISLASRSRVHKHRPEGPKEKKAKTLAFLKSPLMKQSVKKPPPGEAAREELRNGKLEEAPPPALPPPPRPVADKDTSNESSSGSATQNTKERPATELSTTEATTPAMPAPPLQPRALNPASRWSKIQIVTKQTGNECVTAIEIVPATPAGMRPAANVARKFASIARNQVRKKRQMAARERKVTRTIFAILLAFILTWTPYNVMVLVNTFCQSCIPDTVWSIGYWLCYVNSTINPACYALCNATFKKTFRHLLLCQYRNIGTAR

[8] = biological target: T7, Muscarinic acetylcholine receptor M5 (Homo sapiens, UniProt P08912); test: Displacement of [3H]-NMS from human muscarinic M5 receptor expressed in CHO-K9 cells after 3 hrs by microbeta2 scintillation counting method; format: cell-based; summary of the method: as §1
T7 sequence (P08912 whole entry): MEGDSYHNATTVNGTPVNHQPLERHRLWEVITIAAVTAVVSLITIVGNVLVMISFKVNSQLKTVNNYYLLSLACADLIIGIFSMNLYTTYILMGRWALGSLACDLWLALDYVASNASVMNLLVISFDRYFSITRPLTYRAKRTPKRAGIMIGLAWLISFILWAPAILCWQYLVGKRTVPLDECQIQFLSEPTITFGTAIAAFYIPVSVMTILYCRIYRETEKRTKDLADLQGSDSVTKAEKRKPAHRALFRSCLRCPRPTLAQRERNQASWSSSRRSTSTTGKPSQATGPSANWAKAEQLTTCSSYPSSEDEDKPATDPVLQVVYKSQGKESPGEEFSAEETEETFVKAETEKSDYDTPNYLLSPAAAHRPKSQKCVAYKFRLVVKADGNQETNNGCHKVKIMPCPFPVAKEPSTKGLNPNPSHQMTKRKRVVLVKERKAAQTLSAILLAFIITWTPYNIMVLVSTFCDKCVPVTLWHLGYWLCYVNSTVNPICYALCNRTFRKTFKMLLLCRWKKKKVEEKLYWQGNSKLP

[9] = biological target: Muscarinic acetylcholine receptors; M1 & M2 (Homo sapiens) (UniProt P11229+P08172); test: Selectivity ratio of Ki for human muscarinic M1 receptor expressed in CHO-K9 cells to Ki for human muscarinic M2 receptor expressed in CHO-K9 cells; format: cell-based
Summary of the method: (§2)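 Ratio of mean Ki values. Each Ki came from an individual [3H]NMS competition experiment at the given CHO-hMxR subtype, converting IC50 to Ki by Cheng-Prusoff before averaging.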

[10] = biological target: T2, Muscarinic acetylcholine receptors; M2 & M3 (Homo sapiens); test: Selectivity ratio of Ki for human muscarinic M3 receptor expressed in CHO-K9 cells to Ki for human muscarinic M2 receptor expressed in CHO-K9 cells; format: cell-based; summary of the method: as §2
[11] = biological target: Muscarinic acetylcholine receptor M2 and M4 (Homo sapiens) (UniProt P08173+P08172); test: Selectivity ratio of Ki for human muscarinic M4 receptor expressed in CHO-K9 cells to Ki for human muscarinic M2 receptor expressed in CHO-K9 cells; format: cell-based; summary of the method: as §2
[12] = biological target: T3, Muscarinic acetylcholine receptor M2 and M5 (Homo sapiens); test: Selectivity ratio of Ki for human muscarinic M5 receptor expressed in CHO-K9 cells to Ki for human muscarinic M2 receptor expressed in CHO-K9 cells; format: cell-based; summary of the method: as §2

| SMILES | inhibition [1] | Ratio Ki [2] | Ratio Ki [3] | Ki [4] | Ki [5] | Ki [6] | Ki [7] | Ki [8] | Ratio Ki [9] | Ratio Ki [10] | Ratio Ki [11] | Ratio Ki [12] |
| --- | --- | --- | --- | --- | --- | --- | --- | --- | --- | --- | --- | --- |
| CN1[C@@H]2CC[C@H]1C[C@@H](OC(=O)C(CO)c1ccccc1)C2 (stereo not given in full) | Dose-dependent effect | – | – | – | – | – | – | – | – | – | – | – |
| CCCN(CCC)CC1CCCCN1CCNC(=O)N1c2ccccc2C(=O)Nc2cccnc21 (stereo not given) | – | 11 | 89 | – | – | – | – | – | – | – | – | – |
| CC(=O)N[C@@H](CCCCN)C(=O)N[C@@H](Cc1ccc(O)cc1)C(=O)NCCCCC1CCN(CC(=O)N2c3ccccc3NC(=O)c3ccccc32)CC1 | – | – | – | 30.2 nM | 1.82 nM | 1620 nM | 10.7 nM | 74.1 nM | 17 | 720 | 5.9 | 43 |
| N=C(N)NCCC[C@H](N)C(=O)NCCCCC1CCN(CC(=O)N2c3ccccc3NC(=O)c3ccccc32)CC1 | – | – | – | 107 nM | 5.37 nM | 1260 nM | 56.2 nM | 2400 nM | 18 | 260 | 9.8 | 410 |
| CC(=O)N[C@@H](CCC(N)=O)C(=O)N[C@@H](CC(C)C)C(=O)NCCCCC1CCN(CC(=O)N2c3ccccc3NC(=O)c3ccccc32)CC1 | – | – | – | 1050 nM | 309 nM | > 10000 nM | 1070 nM | 1510 nM | 3.4 | > 27 | 3.6 | 4.9 |
| CC(=O)N[C@@H](Cc1ccc(O)cc1)C(=O)N[C@@H](CCCCN)C(=O)NCCCCC1CCN(CC(=O)N2c3ccccc3NC(=O)c3ccccc32)CC1 | – | – | – | 87.1 nM | 46.8 nM | 10000 nM | 295 nM | 708 nM | 1.8 | 210 | 6.6 | 15 |
| CC(=O)N[C@@H](Cc1ccc(O)cc1)C(=O)N[C@@H](C)C(=O)N[C@@H](CCCCN)C(=O)NCCCCC1CCN(CC(=O)N2c3ccccc3NC(=O)c3ccccc32)CC1 | – | – | – | 178 nM | 9.33 nM | 5010 nM | 57.5 nM | 209 nM | 19 | 550 | 5.9 | 23 |
| CC(=O)N[C@@H](CCCCN)C(=O)N[C@@H](C)C(=O)N[C@@H](CCCNC(=N)N)C(=O)NCCCCC1CCN(CC(=O)N2c3ccccc3NC(=O)c3ccccc32)CC1 | – | – | – | 115 nM | 7.76 nM | 2690 nM | 89.1 nM | 427 nM | 15 | 350 | 12 | 56 |
| CC(=O)N[C@@H](Cc1c[nH]c2ccccc12)C(=O)N[C@@H](Cc1ccc(O)cc1)C(=O)NCCN1CCN(CCCCC2CCN(CC(=O)N3c4ccccc4NC(=O)c4ccccc43)CC2)CC1 | – | – | – | 0.871 nM | 0.148 nM | 13.5 nM | 1.07 nM | 38.9 nM | 6.3 | 79 | 7 | 220 |
| CN1CC=C(c2nsnc2OCCCN2CCN(CCCCC3CCN(CC(=O)N4c5ccccc5NC(=O)c5ccccc54)CC3)CC2)CC1 | – | – | – | 1.45 nM | 0.0794 nM | 13.2 nM | 2.57 nM | 33.9 nM | 20 | 180 | 35 | 230 |
| CC(=O)N[C@@H](CCCCN)C(=O)N[C@@H](C)C(=O)N[C@@H](Cc1ccc(O)cc1)C(=O)NCCN1CCN(CCCCC2CCN(CC(=O)N3c4ccccc4NC(=O)c4ccccc43)CC2)CC1 | – | – | – | 1.26 nM | 0.174 nM | 44.7 nM | 1.26 nM | 95.5 nM | 8.3 | 240 | 8.1 | 560 |
| CC(=O)N[C@@H](Cc1c[nH]c2ccccc12)C(=O)N[C@@H](C)C(=O)N[C@@H](Cc1ccc(O)cc1)C(=O)NCCN1CCN(CCCCC2CCN(CC(=O)N3c4ccccc4NC(=O)c4ccccc43)CC2)CC1 | – | – | – | 2.29 nM | 0.0794 nM | 35.5 nM | 1.62 nM | 30.9 nM | 27 | 410 | 19 | 390 |
| CC(=O)N[C@@H](Cc1ccc(O)cc1)C(=O)N[C@@H](C)C(=O)N[C@@H](CCCCN)C(=O)NCCN1CCN(CCCCC2CCN(CC(=O)N3c4ccccc4NC(=O)c4ccccc43)CC2)CC1 | – | – | – | 2.34 nM | 0.115 nM | 28.2 nM | 3.24 nM | 29.5 nM | 22 | 290 | 28 | 260 |
| CCC(=O)NCCCCC1CCN(CC(=O)N2c3ccccc3NC(=O)c3ccccc32)CC1 | – | – | – | 85.1 nM | 79.4 nM | 5370 nM | 209 nM | 7080 nM | 1.1 | 69 | 2.7 | 98 |
| CC(=O)N[C@@H](CCCCN)C(=O)N[C@@H](CCCNC(=N)N)C(=O)NCC(=O)NCCCCC1CCN(CC(=O)N2c3ccccc3NC(=O)c3ccccc32)CC1 | – | – | – | 32.4 nM | 4.17 nM | 646 nM | 27.5 nM | 200 nM | 8.2 | 180 | 6.9 | 49 |

Reference: ChEMBL document CHEMBL4396879, “Conjugation of Short Peptides to Dibenzodiazepinone-Type Muscarinic Acetylcholine Receptor Ligands Determines M2R Selectivity” (J Med Chem, 2019)
